Results: PMC9924099 (Journal of medicinal chemistry, 2021)
Read-outs that look alike come from different tables or passages of the source.

Assays:
[1] = tested on: p53^R280K MDA-MB-231 cells; assay: WST-1 cell proliferation assay; format: cell-based, human; details: Homo sapiens, read-out: IC50, inhibition of cell proliferation
[2] = tested on: p53^R273H MDA-MB-468 cells; assay: WST-1 cell proliferation assay; format: cell-based, human; details: Homo sapiens, read-out: IC50, inhibition of cell proliferation
[3] = tested on: mammary epithelial cells (MCF10A); assay: Proliferation of normal cells; format: cell-based, human; details: MCF10A normal cells vs MDA-MB-231 and MDA-MB-468
colon cells (CCD841) = assay: Proliferation of normal cells; format: cell-based, human; details: CCD841 normal cells vs MDA-MB-231 and MDA-MB-468
[4] = tested on: p53^R280K MDA-MB-231 cells; assay: Annexin V staining; format: cell-based, human; details: MDA-MB-231, 6 μM or 12 μM, 24 h
[5] = tested on: p53^R273H MDA-MB-468 cells; assay: Annexin V staining; format: cell-based, human; details: MDA-MB-468, 6 μM or 12 μM
WT p53 MCF-7 cells [6] = assay: Annexin V staining; format: cell-based, human; details: MCF-7, 24 h
Summary of the method: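 After 24 h exposure to test compound or DMSO, MCF-7 cells (RPMI 1640, 10% FBS, 1% penicillin/streptomycin, 1% L-glutamine) were scraped, PBS-washed and taken up in Annexin V binding buffer. They were stained with fluorochrome-conjugated Annexin V for 15 min at RT in the dark, then PI staining solution was added. Flow cytometry read-out; % Annexin V-positive cells expressed relative to DMSO.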

[7] = target: p53^R280K in MDA-MB-231 cells (Homo sapiens, UniProt P04637, R280K); assay: Western blot of p53 expression; format: cell-based; details: MDA-MB-231, 6 μM or 12 μM, 24 h
Summary of the method: (§1)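 Cells were treated 24 h with 6 μM or 12 μM test compound or DMSO and lysed in NP-40/Tris-Cl pH 8.0 buffer with protease inhibitors. Load on 4–12% SDS-PAGE was 20 μg for MDA-MB-231 and MDA-MB-468 or 50 μg for MCF-7. After PVDF transfer, blots were probed with p53 DO-1 antibody, reprobed for GAPDH as loading control and developed by ECL.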

[8] = target: p53^R273H in MDA-MB-468 cells (Homo sapiens, UniProt P04637, R273H); assay: Western blot of p53 expression; format: cell-based; details: MDA-MB-468, 6 μM or 12 μM, 24 h
Summary of the method: as §1

WT p53 in MCF-7 cells = WT p53 in MCF-7 cells (Homo sapiens, UniProt P04637); assay: Western blot of p53 expression; format: cell-based; details: MCF-7, 6 μM or 12 μM, 24 h
Summary of the method: as §1

[9] = tested on: p53^R280K MDA-MB-231 cells; assay: qRT-PCR gene expression; format: cell-based, human
Summary of the method: (§2)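 Cells were exposed to 6 μM test compound or DMSO for 4 h. RNA was extracted and reverse-transcribed, and transcripts were quantified by TaqMan qRT-PCR normalised to GAPDH. Values are means with SD from triplicates of repeated experiments.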

[10] = tested on: p53^R273H MDA-MB-468 cells; assay: qRT-PCR gene expression; format: cell-based, human
Summary of the method: as §2

WT p53 MCF-7 cells [11] = assay: qRT-PCR gene expression; format: cell-based, human
Summary of the method: as §2

[12] = tested on: caspase 3 and PARP1 in p53^R280K MDA-MB-231 cells; assay: Western blot of caspase 3 and PARP1; format: cell-based, human; details: MDA-MB-231, 24 h
Summary of the method: (§3)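 Cells grown in RPMI 1640 with 10% FBS, 1% penicillin/streptomycin and 1% L-glutamine, then given test compound or DMSO control for 24 h. Lysed 30 min on ice in Tris-Cl pH 8.0/NaCl/glycerol/NP-40/EDTA buffer with protease inhibitors, then cleared. 100 μg lysate run on 4-12% SDS-PAGE, transferred to PVDF, probed with anti-PARP and anti-caspase 3 (1:1000 each). ECL detection.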

[13] = tested on: caspase 3 and PARP1 in p53^R273H MDA-MB-468 cells; assay: Western blot of caspase 3 and PARP1; format: cell-based, human; details: MDA-MB-468, 24 h
Summary of the method: as §3

[14] = tested on: caspase 3 and PARP1 in WT p53 MCF-7 cells; assay: Western blot of caspase 3 and PARP1; format: cell-based, human; details: MCF-7 (caspase 3-deficient), 24 h
Summary of the method: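 MCF-7 cells were treated with test compound or DMSO for 24 h and lysed on ice for 30 min (20 mM Tris-Cl pH 8.0, 137 mM NaCl, 10% glycerol, 1% NP-40, 2 mM EDTA, protease inhibitors). Lysates were cleared at 18,500 × g. 100 μg lysate was run on 4–12% SDS-PAGE, transferred to PVDF and probed with anti-PARP and anti-caspase 3 (1:1000), HRP secondary and ECL. GAPDH served as loading control.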

SMILES: [Se]=C=NCCC12CC3CC(CC(C3)C1)C2 [Ad-ISeC 14, 1-Isoselenocyanato-2-(adamantan-1-yl)ethane]
- IC50 ([1]; MDA-MB-231, 24 h): 6 to 12 µM
- IC50 ([1]; MDA-MB-231, 72 h): 6 to 12 µM
- IC50 ([2]; MDA-MB-468, 24 h): 6 to 12 µM
- IC50 ([2]; MDA-MB-468, 72 h): 6 to 12 µM
- IC50 compared with mutant p53 tumor cells (in words) [3]: significantly higher
- IC50 compared with mutant p53 tumor cells (in words) (colon cells (CCD841)): significantly higher
- increase in Annexin V stained cells compared to DMSO [4]: enhanced the apoptotic potential
- level of apoptosis compared to Ad-ITC 5 [5]: > 2 fold
- increase in Annexin V stained cells compared to DMSO ([5]; 24 h): enhanced the apoptotic potential
- increase in Annexin V stained cells compared to DMSO (WT p53 MCF-7 cells [6]): not in MCF-7 cells
- mutant p53 expression (western blot) [7]: significant reduction in mutant p53 expression
- mutant p53 expression (western blot) [8]: significant reduction in mutant p53 expression
- WT p53 expression (western blot) (WT p53 in MCF-7 cells): marginally elevated
- expression of canonical p53 targets p21 and NOXA ([9]; MDA-MB-231, 6 μM, 4 h): significantly enhanced the levels of p21 and NOXA
- p53 mRNA levels ([9]; MDA-MB-231, 4 h): remained unchanged
- expression of MDM2 ([10]; MDA-MB-468, 6 μM): statistically significant elevation of MDM2
- expression of canonical p53 targets p21 and NOXA ([10]; MDA-MB-468, 6 μM, 4 h): significantly enhanced the levels of p21 and NOXA
- p53 mRNA levels ([10]; MDA-MB-468, 4 h): remained unchanged
- expression of MDM2 (WT p53 MCF-7 cells [11]; MCF-7, 6 μM): statistically significant elevation of MDM2
- expression of canonical p53 targets p21 and NOXA (WT p53 MCF-7 cells [11]; MCF-7, 6 μM, 4 h): significant increase in the expression levels
- p53 mRNA level (WT p53 MCF-7 cells [11]; MCF-7, 4 h): increase in the p53 mRNA level
- levels of uncleaved caspase 3, uncleaved PARP1 and cleaved-PARP1 [12]: decrease in the levels of uncleaved caspase 3 and PARP-1 and an increase in the levels of cleaved-PARP1 fragment
- levels of uncleaved caspase 3, uncleaved PARP1 and cleaved-PARP1 [13]: decrease in the levels of uncleaved caspase 3 and PARP-1 and an increase in the levels of cleaved-PARP1 fragment
- levels of uncleaved PARP1 and cleaved-PARP1 [14]: did not detect any significant change
